Reference: ChEMBL document CHEMBL1147722, “Discovery of proline sulfonamides as potent and selective hepatitis C virus NS5b polymerase inhibitors. Evidence for a new NS5b polymerase binding site” (J Med Chem, 2006)

Assays:
[1] = molecular target: RNA-directed RNA polymerase (Hepacivirus hominis, UniProt O39930); test: Inhibition of HCV NS5B RNA dependent RNA polymerase
[2] = molecular target: DNA polymerase beta (Homo sapiens, UniProt P06746); test: Inhibition of human polymerase beta
[3] = molecular target: Human immunodeficiency virus type 1 reverse transcriptase (Human immunodeficiency virus 1, UniProt Q72547); test: Inhibition of HIV reverse transcriptase
[4] = molecular target: NS3 (Hepatitis C virus, UniProt A3EZJ3); test: Inhibition of HCV helicase; set-up: species or system Hepacivirus hominis
NS3, sequence (A3EZJ3 whole entry): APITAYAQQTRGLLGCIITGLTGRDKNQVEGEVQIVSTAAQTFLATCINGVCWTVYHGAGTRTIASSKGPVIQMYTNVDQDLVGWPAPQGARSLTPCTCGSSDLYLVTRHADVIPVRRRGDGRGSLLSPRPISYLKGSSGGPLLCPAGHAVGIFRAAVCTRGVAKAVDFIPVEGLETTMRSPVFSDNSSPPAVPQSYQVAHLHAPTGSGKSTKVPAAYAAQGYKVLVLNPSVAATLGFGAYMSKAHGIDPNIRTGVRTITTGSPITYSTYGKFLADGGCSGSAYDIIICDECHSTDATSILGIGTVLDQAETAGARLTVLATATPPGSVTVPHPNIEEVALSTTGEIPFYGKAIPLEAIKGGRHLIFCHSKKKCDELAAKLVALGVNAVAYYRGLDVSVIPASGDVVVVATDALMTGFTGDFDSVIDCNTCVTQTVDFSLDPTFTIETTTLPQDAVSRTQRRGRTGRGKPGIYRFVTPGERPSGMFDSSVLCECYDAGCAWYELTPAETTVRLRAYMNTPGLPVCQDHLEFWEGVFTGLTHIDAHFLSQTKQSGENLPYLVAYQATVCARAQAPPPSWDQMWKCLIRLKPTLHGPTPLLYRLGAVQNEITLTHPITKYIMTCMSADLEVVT

[5] = Permeability from apical to basolateral side of the Caco-2 cell; format: ADME, cell-based; conditions: human, read-out: permeability
[6] = Permeability at pH 7.4 by PAMPA assay; format: ADME; conditions: read-out: permeability
[7] = system: Vero; test: Cytotoxicity against Vero cell line; format: functional, cell-based; conditions: Chlorocebus sabaeus
Method in brief: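 Cytotoxicity read by MTS assay on actively growing cells: Vero cells for line 1, clone A cells for line 2. IC50 was determined in each assay.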

RNA-directed RNA polymerase, sequence (O39930 whole entry): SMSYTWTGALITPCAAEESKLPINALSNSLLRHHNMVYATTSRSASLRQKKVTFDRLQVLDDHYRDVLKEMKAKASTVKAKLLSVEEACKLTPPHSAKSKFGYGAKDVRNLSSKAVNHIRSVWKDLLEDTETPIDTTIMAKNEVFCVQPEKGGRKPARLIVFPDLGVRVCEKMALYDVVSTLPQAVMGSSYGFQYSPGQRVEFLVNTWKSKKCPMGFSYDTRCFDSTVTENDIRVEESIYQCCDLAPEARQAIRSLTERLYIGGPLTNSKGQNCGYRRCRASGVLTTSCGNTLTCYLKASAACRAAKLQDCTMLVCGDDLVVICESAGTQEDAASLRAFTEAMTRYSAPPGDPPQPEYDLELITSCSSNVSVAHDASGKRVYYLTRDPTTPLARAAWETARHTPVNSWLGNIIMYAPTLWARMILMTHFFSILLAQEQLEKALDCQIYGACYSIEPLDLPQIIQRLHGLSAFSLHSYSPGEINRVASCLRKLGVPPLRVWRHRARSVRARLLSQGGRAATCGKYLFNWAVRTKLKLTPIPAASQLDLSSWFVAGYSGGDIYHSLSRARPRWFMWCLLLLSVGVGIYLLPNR

SMILES | IC50 [1] | also measured
O=C(O)[C@@H]1CCCN1S(=O)(=O)c1cc(F)cc(Cl)c1O | 2.1 µM | 
O=C(O)[C@H]1CCCCN1S(=O)(=O)c1cc(Cl)cc(Cl)c1O | 7.1 µM | 
O=C(O)C1CSCN1S(=O)(=O)c1cc(Cl)cc(Cl)c1O (single isomer, unassigned; 34) | 1.7 µM | 
COC(=O)[C@@H]1CCCN1S(=O)(=O)c1cc(Cl)cc(Cl)c1O | > 20 µM | 
Nc1ccccc1S(=O)(=O)N1CCC[C@H]1C(=O)O | > 20 µM | 
O=C(O)C1CSCN1S(=O)(=O)c1cc(Cl)cc(Cl)c1O (single isomer, unassigned; 33) | 0.24 µM | 
O=C(O)[C@@H]1CCCN1S(=O)(=O)c1cc(Cl)cc(Br)c1O | 0.26 µM | 
O=C(O)[C@@H]1CCCCN1S(=O)(=O)c1cc(Cl)cc(Cl)c1O | 2 µM | 
Cc1cc(NC(=O)c2ccccc2)c(S(=O)(=O)N2CCC[C@H]2C(=O)O)cc1Cl | > 20 µM | 
Cc1cc(N)c(S(=O)(=O)N2CCC[C@H]2C(=O)O)cc1Cl | 5.95 µM | 
O=C(O)[C@@H]1CCCN1S(=O)(=O)c1cc(Cl)cc(Cl)c1O | 0.77 µM | 
CC(=O)Nc1cc(C)c(Cl)cc1S(=O)(=O)N1CCC[C@H]1C(=O)O | > 20 µM | 
Cc1cc(S(=O)(=O)N2CCC[C@H]2C(=O)O)c(N)cc1Cl |  | IC50 [2]: > 100 µM; IC50 [3]: > 100 µM; IC50 [4]: > 75 µM
O=S(=O)(c1cc(Cl)cc(Cl)c1O)N1CCCC1 | 4.8 µM | 
O=S(=O)(c1cc(Cl)cc(Cl)c1O)N1CCC[C@H]1c1nn[nH]n1 | 0.56 µM | 
O=C(O)[C@H]1CCCN1S(=O)(=O)c1cc(Cl)cc(Cl)c1O | 7.9 µM | 
O=C(O)[C@@H]1CCCN1S(=O)(=O)c1cc(Cl)cc(Cl)c1 | > 20 µM | 
O=C(O)[C@@H]1CCCN1S(=O)(=O)c1cc(Cl)c(Cl)c(Cl)c1O | 0.08 µM | Papp A→B [5]: 0.4 ×10⁻⁶ cm/s; Papp [6]: 0.02 ×10⁻⁶ cm/s; IC50 [7]: > 100 µM
N#C[C@@H]1CCCN1S(=O)(=O)c1cc(Cl)cc(Cl)c1O | 1.4 µM | 
